Measurements reported in ChEMBL document CHEMBL1125148, “(R)-4-oxo-5-phosphononorvaline: a new competitive glutamate antagonist at the NMDA receptor complex” (J Med Chem, 1990).

Assays:
[1] = In vitro binding affinity towards N-methyl-D-aspartate glutamate receptor of the glutamate receptor using [3H]CPP as radioligand in rat cerebral cortical membranes.; assay type: cell membranes, Membrane
In short: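 Rat brain membranes incubated with 10 nM [3H]CPP across a range of unlabeled antagonist concentrations. Specific binding was measured by centrifugation assay and expressed as percent inhibition versus concentration.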

Rattus norvegicus = species: Rattus norvegicus; experiment: Percent inhibition of glutamate activity against cGMP was determined; assay type: functional
Glutamate receptor 1 = Glutamate receptor 1 (Rattus norvegicus, UniProt P19490); experiment: Binding affinity towards AMPA receptor using [3H]AMPA as radioligand; Inactive
Sequence of Glutamate receptor 1 (P19490 whole entry): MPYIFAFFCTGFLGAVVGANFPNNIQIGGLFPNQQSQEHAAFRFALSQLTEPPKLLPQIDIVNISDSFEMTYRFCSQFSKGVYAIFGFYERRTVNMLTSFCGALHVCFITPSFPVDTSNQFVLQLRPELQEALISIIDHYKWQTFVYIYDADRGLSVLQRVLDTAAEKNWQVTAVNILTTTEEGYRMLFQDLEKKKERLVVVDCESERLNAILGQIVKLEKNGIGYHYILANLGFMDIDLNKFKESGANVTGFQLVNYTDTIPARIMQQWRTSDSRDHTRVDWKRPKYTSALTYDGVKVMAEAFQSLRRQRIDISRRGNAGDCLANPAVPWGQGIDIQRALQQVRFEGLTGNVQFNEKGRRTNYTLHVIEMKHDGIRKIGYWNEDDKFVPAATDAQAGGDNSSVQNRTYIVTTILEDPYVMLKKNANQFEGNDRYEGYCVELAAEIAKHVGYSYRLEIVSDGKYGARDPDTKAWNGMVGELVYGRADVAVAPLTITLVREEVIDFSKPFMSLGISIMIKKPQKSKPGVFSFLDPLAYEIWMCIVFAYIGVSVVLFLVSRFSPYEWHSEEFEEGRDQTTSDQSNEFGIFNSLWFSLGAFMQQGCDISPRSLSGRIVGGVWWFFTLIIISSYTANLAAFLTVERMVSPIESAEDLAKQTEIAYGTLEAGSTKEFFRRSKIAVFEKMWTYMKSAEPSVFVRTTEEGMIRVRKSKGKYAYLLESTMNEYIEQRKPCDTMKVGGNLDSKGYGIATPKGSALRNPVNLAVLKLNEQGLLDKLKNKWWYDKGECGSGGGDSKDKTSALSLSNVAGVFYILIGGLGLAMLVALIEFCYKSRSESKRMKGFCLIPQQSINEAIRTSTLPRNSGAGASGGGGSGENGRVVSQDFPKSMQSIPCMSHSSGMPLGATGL

[2] = target: Glutamate receptor ionotropic, kainate 3 (Rattus norvegicus, UniProt P42264); experiment: Binding affinity towards Ionotropic glutamate receptor kainate using [3H]-kainic acid as radioligand; Inactive
Sequence of Glutamate receptor ionotropic, kainate 3 (P42264 whole entry): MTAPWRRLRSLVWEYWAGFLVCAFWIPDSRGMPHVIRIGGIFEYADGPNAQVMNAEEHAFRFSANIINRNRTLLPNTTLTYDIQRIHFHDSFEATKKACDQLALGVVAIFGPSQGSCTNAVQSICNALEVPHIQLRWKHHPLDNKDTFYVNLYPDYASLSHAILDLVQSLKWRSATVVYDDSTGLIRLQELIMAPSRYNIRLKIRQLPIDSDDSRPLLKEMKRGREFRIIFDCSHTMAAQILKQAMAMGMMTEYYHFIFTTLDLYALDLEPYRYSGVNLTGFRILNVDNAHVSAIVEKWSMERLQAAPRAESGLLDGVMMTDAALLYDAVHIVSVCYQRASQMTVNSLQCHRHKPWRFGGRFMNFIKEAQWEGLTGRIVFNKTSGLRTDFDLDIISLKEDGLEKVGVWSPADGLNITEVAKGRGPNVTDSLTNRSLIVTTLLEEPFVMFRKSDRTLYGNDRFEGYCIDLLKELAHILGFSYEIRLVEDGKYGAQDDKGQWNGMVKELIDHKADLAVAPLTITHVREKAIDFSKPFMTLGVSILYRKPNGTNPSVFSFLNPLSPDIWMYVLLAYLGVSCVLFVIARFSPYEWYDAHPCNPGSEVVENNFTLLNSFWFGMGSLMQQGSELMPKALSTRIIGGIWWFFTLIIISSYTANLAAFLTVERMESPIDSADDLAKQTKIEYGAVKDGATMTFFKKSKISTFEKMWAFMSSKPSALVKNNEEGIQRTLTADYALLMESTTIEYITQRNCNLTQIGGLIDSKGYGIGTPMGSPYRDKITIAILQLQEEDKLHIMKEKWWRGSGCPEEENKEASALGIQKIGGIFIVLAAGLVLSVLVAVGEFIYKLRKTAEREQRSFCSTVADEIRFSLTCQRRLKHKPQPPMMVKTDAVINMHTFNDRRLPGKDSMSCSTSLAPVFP

| SMILES | Ki [1] [µM] | IC50 (Rattus norvegicus) [µM] | Ki (Glutamate receptor 1) [µM] | Ki [2] [µM] |
| --- | --- | --- | --- | --- |
| O=C(O)[C@@H]1C[C@H](CP(=O)(O)O)CCN1 [SELFOTEL] | 0.099 | 1.1 | > 100 | > 100 |
| N[C@H](CC(=O)CP(=O)(O)O)C(=O)O | 0.109 | 5.9 | > 100 | > 100 |
| O=C(O)C1CN(CCCP(=O)(O)O)CCN1 (stereo not given) | 0.131 | 0.8 | > 100 | > 100 |
| NC(CCCP(=O)(O)O)C(=O)O (stereo not given) | 0.176 | 5.5 | > 100 | > 100 |
| NC(CCCCCP(=O)(O)O)C(=O)O (stereo not given) [AP-7] | 0.73 | 14.1 | > 100 | > 100 |
